Source: PubChem BioAssay (Johns Hopkins Ion Channel Center)
hERG rescue: shields human hERG channel from block by proarrhythmic agents. Q12809. CHO-hERG, FluxOR thallium flux, dofetilide IC70 present. activation (rescue from dofetilide block), less the hit threshold, % at 10 µM. 310,000 compounds, 0.51% hits;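 active means activation above the mean of controls blocked by dofetilide plus 5 SD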;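 further: thallium influx through hERG after potassium depolarization seen as dye fluorescence rise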
KCNK3 inh: human KCNK3 channel inhibition, primary screen; O14649; CHO-KCNK3 thallium flux, FluxOR fluorescence; hits give low values; B-score at 10 µM; 340,000 compounds, 0.84% hits;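 active means B-score under library mean minus 4 SD, starting fluorescence ratio at most library mean plus 5 SD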;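 further: more negative B-score means stronger inhibition of thallium flux through KCNK3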
KCNQ1 block: human KCNQ1 channel inhibition; P51787; CHO-K1 KCNQ1, FluxOR thallium flux fluorescence; hits give high values; B-score at 10 µM; 310,000 compounds, 1.3% hits;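 active means compounds whose thallium flux B-score, printed positive for inhibition, exceeds three library SD while starting fluorescence stays within three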;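 further: channel opened by potassium depolarization with thallium stimulus after 20 min compound exposure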
Target sequence (P51787 whole entry, looked up): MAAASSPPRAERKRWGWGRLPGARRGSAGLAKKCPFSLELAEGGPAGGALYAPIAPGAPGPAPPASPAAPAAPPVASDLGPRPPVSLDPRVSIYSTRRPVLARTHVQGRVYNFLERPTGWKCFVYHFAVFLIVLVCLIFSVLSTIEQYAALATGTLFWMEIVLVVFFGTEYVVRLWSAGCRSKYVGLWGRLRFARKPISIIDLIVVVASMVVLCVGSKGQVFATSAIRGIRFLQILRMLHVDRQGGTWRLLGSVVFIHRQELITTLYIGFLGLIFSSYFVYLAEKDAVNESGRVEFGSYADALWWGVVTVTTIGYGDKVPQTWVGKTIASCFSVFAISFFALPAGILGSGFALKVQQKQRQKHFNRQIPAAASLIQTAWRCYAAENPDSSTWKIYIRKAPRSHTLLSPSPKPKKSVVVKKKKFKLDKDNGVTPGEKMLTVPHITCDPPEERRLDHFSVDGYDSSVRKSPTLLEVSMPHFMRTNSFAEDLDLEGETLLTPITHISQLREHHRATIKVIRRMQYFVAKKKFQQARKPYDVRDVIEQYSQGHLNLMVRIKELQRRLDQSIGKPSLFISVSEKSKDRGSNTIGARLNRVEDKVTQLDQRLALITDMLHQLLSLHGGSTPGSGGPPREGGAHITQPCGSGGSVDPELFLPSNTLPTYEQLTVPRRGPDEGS
KCNQ1 pot: potentiators or activators of human KCNQ1 potassium channel | B-score at 10 µM | CHO-K1 KCNQ1, thallium flux FluxOR fluorescence; hits give high values | 310,000 compounds, 0.35% hits;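 active means fluorescence ratio B-score, a plate-corrected score, at least three library SD, with initial intensity B-score within 5 SD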
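Medium – assay buffer, equal DMSO in all wells · Material – CHO-K1 cell line with stable KCNQ1 potassium channel expression · Signal – kinetic FluxOR thallium fluorescence, 10-s 1-Hz baseline, 110-s post-stimulus read · Compound – single concentration per compound, DMSO matched to controls · Schedule – 37 °C overnight plating, 90-min dark dye load, 20-min compound pretreatment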
KCNK9 inh: human KCNK9 channel inhibition; HEK293 KCNK9, FluxOR thallium flux fluorescence; hits give low values; B-score at 10 µM; 310,000 compounds, 1.2% hits;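 active means ratio B-score over 3 SD below the library mean, with starting fluorescence within 5 SD of its mean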;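 further: negative B-score means less thallium flux so channel inhibition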
A number is an active result. Only some compounds are listed: those with a hit (about 3.1% of all), similar ones and a draw of the others.

How did OC1CCC(NC(=S)Nc2ccc(SC(F)F)cc2)CC1 (configuration not stated) do in these assays?
hERG rescue: inactive; KCNK3 inh: inactive; KCNQ1 block: inactive; KCNQ1 pot: inactive; KCNK9 inh: inactive

How did O=C(NC(=S)Nc1ccccc1)c1ccc(Br)o1 do in these assays?
hERG rescue: inactive; KCNK3 inh: inactive; KCNQ1 block: inactive; KCNQ1 pot: 13; KCNK9 inh: inactive

Results for O=c1oc(-c2ccco2)nc2sc3c(c12)CCCC3 ?
hERG rescue: inactive; KCNK3 inh: inactive; KCNQ1 block: inactive; KCNQ1 pot: inactive; KCNK9 inh: inactive

What do the screens show for `S=c1[nH]c(-c2ccccc2)cs1`?
hERG rescue: 61; KCNK3 inh: inactive; KCNQ1 block: inactive; KCNQ1 pot: 44; KCNK9 inh: inactive

What do the screens show for `COc1ccccc1/C=N/NC(=O)c1cccc(NC(=O)c2ccccc2C)c1`?
hERG rescue: inactive; KCNK3 inh: inactive; KCNQ1 block: inactive; KCNQ1 pot: inactive; KCNK9 inh: inactive

What do the screens show for `COc1ccc2[nH]c(C(=O)NCCCN3CCCC3=O)c(C)c2c1`?
hERG rescue: inactive; KCNK3 inh: inactive; KCNQ1 block: inactive; KCNQ1 pot: inactive; KCNK9 inh: inactive

Results for O=S(=O)(c1ccccc1Cl)N1CCC(Cc2ccccc2)CC1 ?
hERG rescue: inactive; KCNK3 inh: inactive; KCNQ1 block: 6; KCNQ1 pot: inactive; KCNK9 inh: inactive

Results for CC(Sc1nncs1)C(=O)NCC(=O)Nc1ccc(F)c(F)c1F (configuration not stated) ?
hERG rescue: inactive; KCNK3 inh: inactive; KCNQ1 block: inactive; KCNQ1 pot: inactive; KCNK9 inh: inactive

How did CCC1(COC(=O)Nc2cccc(Cl)c2)COC1 do in these assays?
hERG rescue: inactive; KCNK3 inh: inactive; KCNQ1 block: inactive; KCNQ1 pot: inactive; KCNK9 inh: inactive

What do the screens show for `Cc1ccc(/C=C/C(=O)c2ccccc(=O)c2O)cc1C`?
hERG rescue: 9.1; KCNK3 inh: inactive; KCNQ1 block: inactive; KCNQ1 pot: 34; KCNK9 inh: inactive

Results for Cc1ccc(/C=N/NC(=O)c2ccccc2OCc2ccc(F)cc2)o1 ?
hERG rescue: inactive; KCNK3 inh: inactive; KCNQ1 block: inactive; KCNQ1 pot: inactive; KCNK9 inh: inactive

What do the screens show for `CN(CC(=O)Nc1nccs1)S(=O)(=O)c1ccc(F)cc1`?
hERG rescue: inactive; KCNK3 inh: inactive; KCNQ1 block: inactive; KCNQ1 pot: inactive; KCNK9 inh: inactive

How did CC(=O)OC(C(=O)NCS(=O)(=O)c1ccc(C)cc1)c1cccnc1 (configuration not stated) do in these assays?
hERG rescue: 4.8; KCNK3 inh: inactive; KCNQ1 block: inactive; KCNQ1 pot: inactive; KCNK9 inh: inactive

Results for CCCn1c(CCNc2nc(-c3cccc(Br)c3)cs2)nc2ccccc21 ?
KCNK3 inh: inactive

How did Cc1cc(=O)[nH]c(SCC(=O)N2CCC(Cc3ccccc3)CC2)n1 do in these assays?
hERG rescue: inactive; KCNK3 inh: inactive; KCNQ1 block: inactive; KCNQ1 pot: inactive; KCNK9 inh: inactive

How did COc1ccc([C@@]23Oc4cc(OC)cc(OC)c4[C@]2(O)[C@H](O)[C@H](C(=O)N(C)C)[C@H]3c2ccccc2)cc1 do in these assays?
KCNK3 inh: inactive

What do the screens show for `COc1ccc(OC)c(C(c2nnnn2CCC(C)C)N2CCN(C(=O)c3ccco3)CC2)c1` (configuration not stated)?
hERG rescue: inactive; KCNK3 inh: inactive; KCNQ1 block: inactive; KCNQ1 pot: inactive; KCNK9 inh: -6.7

How did Fc1ccc(-c2csc(=S)[nH]2)cc1 do in these assays?
hERG rescue: 48; KCNK3 inh: inactive; KCNQ1 block: inactive; KCNQ1 pot: 35; KCNK9 inh: inactive

How did O=c1ccc2cc3c4c(c2o1)CCCN4CCC3 do in these assays?
hERG rescue: inactive; KCNK3 inh: inactive; KCNQ1 block: inactive; KCNQ1 pot: inactive; KCNK9 inh: inactive

What do the screens show for `COC(=O)[C@H](Cc1ccccc1)NC(=O)O[C@H]1C(=O)c2ccc(OC)cc2O[C@@H]1c1ccc2c(c1)OCO2`?
hERG rescue: inactive; KCNQ1 block: inactive; KCNQ1 pot: inactive; KCNK9 inh: inactive

How did O=C(N1CCN(c2ccccn2)CC1)N1c2ccccc2Sc2ccccc21 do in these assays?
hERG rescue: inactive; KCNK3 inh: inactive; KCNQ1 block: inactive; KCNQ1 pot: inactive; KCNK9 inh: -7.6

Results for CCn1ncc(Cl)c1C(=O)NC(=S)Nc1ccccc1Br ?
hERG rescue: 34.6; KCNK3 inh: inactive; KCNQ1 block: inactive; KCNQ1 pot: 26; KCNK9 inh: inactive

Results for CCOC(=O)[C@@H]1[C@H]2COc3ccccc3[C@H]2N2C(=O)N(c3ccc(C)cc3)C(=O)[C@]12C ?
hERG rescue: inactive; KCNK3 inh: inactive; KCNQ1 block: inactive; KCNQ1 pot: inactive; KCNK9 inh: -6.7

Results for O=C(CN1CCN(Cc2ccccc2)CC1)NC(=O)NC1CCCCC1 ?
hERG rescue: inactive; KCNK3 inh: inactive; KCNQ1 block: inactive; KCNQ1 pot: inactive; KCNK9 inh: inactive

Results for O=C(Nc1ccc(C(=O)O)cc1)Nc1cccc([N+](=O)[O-])c1 ?
hERG rescue: inactive; KCNK3 inh: inactive; KCNQ1 block: 7; KCNQ1 pot: inactive; KCNK9 inh: inactive
